Laboratory results from ChEMBL document CHEMBL3763021 (Eur J Med Chem, 2016).

Columns and labels:
[1] = Inhibition of Sonic-induced hedgehog signalling in mouse NIH3T3 cells after 48 hrs by Gli-luciferase reporter assay; type: cell-based; conditions: NIH3T3, 48 h
Summary of the method: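 NIH3T3 cells stably carrying a Gli-luciferase reporter were kept in DMEM with 10% FBS and 1 µg/mL puromycin, then seeded at 2×10^4 cells/well overnight at 37 °C. Compounds at 0.05–300 nM (8 concentrations) were added in medium with 0.5% FBS and 0.7 µg/mL Sonic Hh agonist, n=4 wells, for 48 h. Readout was the Firefly/Renilla luciferase ratio in lysates.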

LS174T [2] = experiment: Antitumor activity against human LS174T cells xenografted in BALB/C mouse assessed as tumor weight inhibition at 150 mg/kg, qd administered for 10 days measured twice per week; type: functional; conditions: 240 h, read-out: TGI
Summary of the method: (§1)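 Male BALB/c nude mice, 18–20 g, kept under SPF conditions. LS-174T cells at 2.5×10^7 cells/mL were injected s.c. into the right flank, and tumors were grown to about 100 mm3. Mice were randomized, n=6 treated and n=9 vehicle. Oral dosing ran qd or bid for 10 days; vehicle controls got the same volume of solvent. Tumor volume = length×width²/2, measured twice weekly. IR = (control − treated)/control for tumor weight or volume at day 10.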

Mus musculus [3] = experiment: Toxicity in BALB/C mouse xenografted with human LS174T cells assessed as loss of body weight at 37.5 to 150 mg/kg, qd administered for 10 days measured twice per week; type: organism-based; conditions: in vivo, 240 h
Summary of the method: (§2)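 Male BALB/C nude mice (18–20 g) kept under SPF conditions. LS-174T cells at 2.5×10^7 cells/mL injected subcutaneously into the right flank. Once tumors reached about 100 mm3, mice were randomized to groups of 6 (vehicle group n = 9) and dosed orally once or twice daily for 10 days. Controls received solvent. Body weight and tumor volume were measured twice weekly and deaths recorded.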

[4] = Half life in Sprague-Dawley rat at 5 mg/kg, po by LC/MS/MS analysis; type: ADME, organism-based; conditions: in vivo
Summary of the method: (§3)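 Male SD rats, 180–240 g, 3 per compound; single dose of 1 mg/kg iv or 5 mg/kg po, dosing volume 5 mL/kg. Blood was sampled from 2 min to 24 h and centrifuged at 4 °C. Plasma underwent protein precipitation, then LC/MS/MS in SRM mode with an internal standard. Parameters were derived by noncompartmental analysis.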

LS174T [5] = experiment: Antitumor activity against human LS174T cells xenografted in BALB/C mouse assessed as tumor weight inhibition at 37.5 mg/kg, qd administered for 10 days measured twice per week; type: functional; conditions: 240 h, read-out: TGI; summary of the method: as §1
[6] = Clearance in Sprague-Dawley rat at 1 mg/kg, iv by LC/MS/MS analysis; type: ADME, organism-based; conditions: in vivo; summary of the method: as §3
[7] = Mean resident time (0 to t) in Sprague-Dawley rat at 5 mg/kg, po by LC/MS/MS analysis; type: ADME, organism-based; conditions: in vivo; summary of the method: as §3
[8] = Clearance in Sprague-Dawley rat at 5 mg/kg, po by LC/MS/MS analysis; type: ADME, organism-based; conditions: in vivo; summary of the method: as §3
Mus musculus [9] = experiment: Toxicity in BALB/C mouse xenografted with human LS174T cells assessed as loss of body weight at 75 mg/kg, bid administered for 10 days measured twice per week; type: organism-based; conditions: in vivo, 240 h; summary of the method: as §2
[10] = AUC (0 to t) in Sprague-Dawley rat at 1 mg/kg, iv by LC/MS/MS analysis; type: ADME, organism-based; conditions: in vivo
Summary of the method: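 Male SD rats, 3 per compound, 180–240 g, single iv dose at 1 mg/kg, dosing volume 5 mL/kg. Blood sampled at 2, 5, 15, 30 min and 1, 2, 4, 6, 8, 10, 24 h, then centrifuged at 4 °C. Plasma protein-precipitated and analysed by LC/MS/MS in SRM mode with internal standard. AUC(0-t) obtained by noncompartmental analysis.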

LS174T [11] = experiment: Antiproliferative activity against human LS174T cells after 72 hrs by CellTiter-Glo luminescent cell viability assay; type: functional, cell-based
Summary of the method: (§4)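 Cells were grown in DMEM with 10% FBS, seeded at a density suited to each line, and left 24 h at 37 °C. Compounds were prepared in DMSO, diluted in medium over a concentration series starting at 100 µM, and applied for 72 h. CellTiter-Glo reagent was added for 30 min at room temperature before reading luminescence. IC50 came from four-parameter curve fitting.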

Mus musculus [12] = experiment: Toxicity in BALB/C mouse xenografted with human LS174T cells assessed as mortality at 37.5 to 150 mg/kg, qd administered for 10 days; type: organism-based; conditions: in vivo, 240 h; summary of the method: as §2
[13] = Half life in Sprague-Dawley rat at 1 mg/kg, iv by LC/MS/MS analysis; type: ADME, organism-based; conditions: in vivo; summary of the method: as §3
Mus musculus [14] = experiment: Toxicity in BALB/C mouse xenografted with human LS174T cells assessed as mortality at 75 mg/kg, bid administered for 10 days; type: organism-based; conditions: in vivo, 240 h; summary of the method: as §2
[15] = Mean resident time (0 to t) in Sprague-Dawley rat at 1 mg/kg, iv by LC/MS/MS analysis; type: ADME, organism-based; conditions: in vivo; summary of the method: as §3
[16] = Oral bioavailability in Sprague-Dawley rat at 5 mg/kg; type: ADME, organism-based; conditions: in vivo; summary of the method: as §3
[17] = Apparent volume of distribution in Sprague-Dawley rat at 1 mg/kg, iv by LC/MS/MS analysis; conditions: in vivo
Rattus norvegicus = experiment: Apparent volume of distribution in Sprague-Dawley rat at 5 mg/kg, po by LC/MS/MS analysis; conditions: in vivo
[18] = Cmax in Sprague-Dawley rat at 1 mg/kg, iv by LC/MS/MS analysis; type: ADME, organism-based; design: dose 1 mg/kg, route intravenous; conditions: in vivo; summary of the method: as §3
[19] = AUC (0 to t) in Sprague-Dawley rat at 5 mg/kg, po by LC/MS/MS analysis; type: ADME, organism-based; conditions: in vivo; summary of the method: as §3
[20] = Cmax in Sprague-Dawley rat at 5 mg/kg, po by LC/MS/MS analysis; type: ADME, organism-based; design: dose 5 mg/kg, route oral; conditions: in vivo; summary of the method: as §3
LS174T [21] = experiment: Antitumor activity against human LS174T cells xenografted in BALB/C mouse assessed as tumor weight inhibition at 75 mg/kg, bid administered for 10 days measured twice per week; type: functional; conditions: 240 h, read-out: TGI; summary of the method: as §1
[22] = Antiproliferative activity against human BxPC3 cells after 72 hrs by CellTiter-Glo luminescent cell viability assay; type: functional, cell-based; conditions: BXPC-3, 72 h; summary of the method: as §4
LS174T [23] = experiment: Antitumor activity against human LS174T cells xenografted in BALB/C mouse assessed as tumor volume inhibition at 150 mg/kg, qd administered for 10 days measured twice per week; type: functional; conditions: 240 h, read-out: TGI; summary of the method: as §1
LS174T [24] = experiment: Antitumor activity against human LS174T cells xenografted in BALB/C mouse assessed as tumor volume inhibition at 75 mg/kg, qd administered for 10 days measured twice per week; type: functional; conditions: 240 h, read-out: TGI; summary of the method: as §1
LS174T [25] = experiment: Antitumor activity against human LS174T cells xenografted in BALB/C mouse assessed as tumor weight inhibition at 75 mg/kg, qd administered for 10 days measured twice per week; type: functional; conditions: 240 h, read-out: TGI; summary of the method: as §1
LS174T [26] = experiment: Antitumor activity against human LS174T cells xenografted in BALB/C mouse assessed as tumor volume inhibition at 75 mg/kg, bid administered for 10 days measured twice per week; conditions: 240 h, read-out: TGI
[27] = Antiproliferative activity against human PC3 cells after 72 hrs by CellTiter-Glo luminescent cell viability assay; type: functional, cell-based; conditions: PC-3, 72 h; summary of the method: as §4
LS174T [28] = experiment: Antitumor activity against human LS174T cells xenografted in BALB/C mouse assessed as tumor volume inhibition at 37.5 mg/kg, qd administered for 10 days measured twice per week; type: functional; conditions: 240 h, read-out: TGI; summary of the method: as §1

| SMILES | IC50 [1] [nM] | half-life [4] [h] | clearance [6] [mL/min/kg] | MRT last [7] [h] | CL/F [8] [mL/min/kg] | AUC(0-t) [10] [ng·h/mL] | half-life [13] [h] | MRT last [15] [h] | bioavailability [16] [%] | Vd [17] [L/kg] | Cmax [18] [ng/mL] | AUC(0-t) [19] [ng·h/mL] | Cmax [20] [ng/mL] | further results |
| --- | --- | --- | --- | --- | --- | --- | --- | --- | --- | --- | --- | --- | --- | --- |
| Cc1ccc(CN2CCCC2)cc1NC(=O)c1ccc(Nc2ncc(F)c(-c3ccc(OC(F)(F)F)cc3)n2)cc1 | 5.16 |  |  |  |  |  |  |  |  |  |  |  |  |  |
| Cc1ccc(CN2CCN(C)CC2)cc1NC(=O)c1ccc(Nc2nccc(-c3ccc(OC(F)(F)F)cc3)n2)cc1 | 0.97 |  |  |  |  |  |  |  |  |  |  |  |  |  |
| Cc1ccc(CN(C)C)cc1NC(=O)c1ccc(Nc2nccc(-c3ccc(OC(F)(F)F)cc3)n2)cc1 | 3.04 |  |  |  |  |  |  |  |  |  |  |  |  |  |
| Cc1ccc(CN2CCOCC2)cc1NC(=O)c1ccc(Nc2nccc(-c3ccc(OC(F)(F)F)cc3)n2)cc1 | 0.89 | 6.68 | 6.69 | 6.98 | 12.3 | 2440 | 4.96 | 4.22 | 42 | 2.87 | 1200 | 6220 | 635 | inhibition in vivo at 150 mg/kg (LS174T [2]): 21.1%; Activity (Mus musculus [3]): Non-toxic; inhibition in vivo at 37.5 mg/kg (LS174T [5]): 10.2%; Activity (Mus musculus [9]): Non-toxic; IC50 (LS174T [11]): 12200 nM; Activity (Mus musculus [12]): Non-toxic; Activity (Mus musculus [14]): Non-toxic; Vd(app) (Rattus norvegicus): 7.12872 L/kg; inhibition in vivo at 75 mg/kg (LS174T [21]): 23.3%; IC50 [22]: 35400 nM; inhibition in vivo at 150 mg/kg (LS174T [23]): 38.9%; inhibition in vivo at 75 mg/kg (LS174T [24]): 23.2%; inhibition in vivo at 75 mg/kg (LS174T [25]): 9.9%; inhibition in vivo at 75 mg/kg (LS174T [26]): 42.9%; IC50 [27]: 14800 nM; inhibition in vivo at 37.5 mg/kg (LS174T [28]): 33% |
| Cc1ccc(CN2CCCC2)cc1NC(=O)c1ccc(Nc2nccc(-c3ccc(OC(F)(F)F)cc3)n2)cc1 | 1.83 |  |  |  |  |  |  |  |  |  |  |  |  |  |
| O=C(Nc1cccc(CN2CCOCC2)c1)c1ccc(Nc2nccc(-c3ccc(OC(F)(F)F)cc3)n2)cc1 | 0.56 |  | 21.5 |  |  | 769 | 3.59 | 1.53 |  | 6.33 | 915 |  |  |  |
| Cc1ccc(CN2CCCCC2)cc1NC(=O)c1ccc(Nc2ncc(F)c(-c3ccc(OC(F)(F)F)cc3)n2)cc1 | 3.12 |  |  |  |  |  |  |  |  |  |  |  |  |  |
| Cc1c(C(=O)Nc2ccc(N3C[C@@H](C)O[C@@H](C)C3)nc2)cccc1-c1ccc(OC(F)(F)F)cc1 [SONIDEGIB] | 5.5 | 4.01 | 7.69 | 5.4 | 9.72 | 2200 | 1.43 | 1.58 | 80.6 | 0.955 | 1930 | 8830 | 1400 | Vd(app) (Rattus norvegicus): 3.40593 L/kg |
| CS(=O)(=O)c1ccc(C(=O)Nc2ccc(Cl)c(-c3ccccn3)c2)c(Cl)c1 [VISMODEGIB] | 7.2 | 2.46 |  | 3.93 | 4.68 |  |  |  | > 100 |  |  | 22400 | 3640 | IC50 (LS174T [11]): 45800 nM; Activity (Mus musculus [14]): Non-toxic; inhibition in vivo at 75 mg/kg (LS174T [21]): 11.8%; IC50 [22]: 48000 nM; IC50 [27]: 66800 nM |
